# Reference: ChEMBL document CHEMBL4513216, “Probing the Open Global Health Chemical Diversity Library for Multistage-Active Starting Points for Next-Generation Antimalarials” (ACS Infect Dis, 2020)
# Assay: Toxicity liver stage against HepG2, at 10uM
# Type: cell-based
# Design: test concentration 10 uM, cell line HepG2-A16-CD81EGFP
# Details: human, HepG2-A16-CD81EGFP cells; read-out: INHIBITION
# Method in brief: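 Uninfected HepG2-A16-CD81EGFP cells, 3 × 10^3 per well, 1536-well, plated on prespotted compound at 10 μM final, parasite-free screening media added to match infected plates; puromycin 10 μM positive, DMSO 0.5% negative; run in parallel with 48 h PbLuc assay at 37 °C, 5% CO2; viability by CellTiter-Glo luminescence, normalized to controls.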
row,SMILES,cytotoxicity at 10 µM
1,Cc1c(CN2CCCCC2)c(O)n(CCCO)c(=O)c1C#N,-5.03%
2,CCc1c(C(=O)NCC2CCS(=O)(=O)C2)cnn1-c1ccc(C)cc1 (stereo unspecified),-6.69%
3,Fc1ccc(OCc2nnc([C@H]3CCN(Cc4ccncc4)C3)o2)cc1,-1.81%
4,CCCNC(=O)C[C@@H]1CCN(C(=O)c2cccnc2)C[C@@H]1CC,-0.171%
5,O=C1CO[C@H]2CN(Cc3ccc(F)c(F)c3)C[C@H]2N1,-2.49%
6,CCC(CC)C(=O)n1ccn(S(=O)(=O)c2ccc(C)cc2)c1=O,11.5%
7,Cc1ccc(C)c(-n2ncc(C(=O)NCC3COC(C)(C)O3)c2N)c1 (stereo unspecified),-4.06%
8,COc1coc(C(=O)Nc2ccncc2)cc1=O,-14.4%
9,O=C1CCSCC(C(=O)NCc2nc(-c3ccccc3)no2)N1 (stereo unspecified),-4.66%
10,C1CC(CN2CC[C@@H]3O[C@@H](c4nnc(C5CC5)o4)C[C@H]3C2)CCO1,5.35%
11,CC[C@@H]1N(Cc2ccccn2)CCC[C@]12CCC(=O)N2CCOC,8.01%
12,Cc1ccc(N2CCOCC3(CCCN(c4ncc(F)cn4)C3)C2)nn1 (stereo unspecified),-123%
13,Cc1cc(C)c(C#N)c(N2CCC(Cc3ccccc3)CC2)n1,-11.8%
14,O=S(=O)(NCC1(O)CCOc2ccccc21)c1cccs1 (stereo unspecified),-16.8%
15,COc1ccc(-c2cc(C(=O)N3N=C(C)CC3(O)C(F)(F)F)[nH]n2)cc1 (stereo unspecified),1.36%
16,O=C(O)C1CCCN1c1nc(C2CC2)cc(C(F)(F)F)n1 (stereo unspecified),7.55%
17,COCCCNC(=O)Cn1c(-c2cccc(Cl)c2)nc(C)cc1=O,-8.41%
18,Cn1nccc1C(=O)NCCN1CCC(O)(c2ccc(F)cc2)CC1,1.09%
19,NC(=O)c1cnn2c(C3CCN(CCO)CC3)ccnc12,0.695%
20,CN1CCC(NC(=O)C2CN(c3cncnc3)CCO2)CC1 (stereo unspecified),-32.5%
21,CCc1nnc(Nc2cccc(C3CCN(CC4CC4)CC3)n2)s1,-26.8%
22,Cc1ccc(=O)n(CC2(O)CCN(Cc3cnc(N(C)C)nc3)CC2)n1,-26%
23,CS(=O)(=O)N1CC2(CCN(Cc3ccccn3)C2)Cc2ccccc21 (stereo unspecified),8.08%

row,SMILES,cytotoxicity at 10 µM
1,O=C(O)c1cc(Br)cnc1OCC1CC1,6.43%
2,CCc1ccccc1OCC(=O)Nc1ccnc(OCCN(C)C)c1,17.8%
3,CN(c1cccnc1N1CCCC1)S(=O)(=O)c1cccs1,20.4%
4,COc1ccc(CNC(c2cccc(F)c2)c2cnn(C)c2)cc1 (stereo unspecified),4.91%
5,CCCC(O)CNc1cncc(Br)c1 (stereo unspecified),22.2%
6,CCOc1ncccc1CNS(=O)(=O)c1ccc2c(c1)CCO2,7.95%
7,Cc1nnc(NC(=O)NCc2ccc(N3CCNC(=O)C3)cc2)s1,-1.26%
8,O=C(CCc1ccsc1)NCC1CCN(Cc2cccs2)CC1,12.9%
9,Cc1ccc(S(C)(=O)=O)cc1C(=O)N(C)Cc1ccco1,0.0194%
10,Cc1ccc(CNC(=O)NC2CCCN(c3ncccn3)C2)n1C (stereo unspecified),5.23%
11,Cc1nn(C)c(N2CCOCC2)c1CNC(c1ccccc1)C1CC1 (stereo unspecified),4.45%
12,CCS(=O)(=O)N1CCC(Oc2ccc(C#N)cc2)CC1,16.8%
13,Cc1cc(F)ccc1N1CCCC(NC2CCSCC2)C1=O (stereo unspecified),1.07%
14,CCCS(=O)(=O)N(C)C(=O)CCc1ccccc1,4.83%
15,COc1cccc(S(=O)(=O)CCNC(C)Cn2cccn2)c1 (stereo unspecified),-3.34%
16,O=C(NCCCOCC1CC1)Nc1ccc(F)cc1,3.09%
17,CCOCCNC(=O)c1ccc(OC)cc1I,6.53%
18,Cc1cc(C)c(CNc2ncnc3ccccc23)c(=O)[nH]1,17.6%
19,CCOCCn1nnc(C2(NC(=O)c3ccccc3)CCCC2)n1,21.9%
20,Cc1cc(C)n(CC(=O)N2CCC(c3nc(C)no3)CC2)n1,1.2%
21,CC(C1CC1)N(C(=O)NCCCn1nc2ccccn2c1=O)C1CC1 (stereo unspecified),-21.4%
22,Cn1cc(-c2ncnc3c2CCN(C(=O)c2cscn2)CC3)cn1,1.15%
23,CCOCC1CN(C(=O)c2cccs2)Cc2cnn(CC3CC3)c21 (stereo unspecified),-1%

row,SMILES,cytotoxicity at 10 µM
1,CC[C@H](CO)NC(=O)c1coc(COc2ccccc2F)n1,5.21%
2,O=C(c1ccc(-c2ccsc2)nc1)N1CCCN(C2CCCCC2)CC1,6.67%
3,CN1CC2(CCN(C(=O)c3cc(-n4cccn4)ccc3Cl)CC2)OC1=O,2.3%
4,Cc1ncsc1CCC(=O)N(C)Cc1nc2ccccc2n1C,-143%
5,Cn1nccc1C(=O)N1CCN(C(=O)C2CC2)[C@@H]2CS(=O)(=O)C[C@@H]21,3.11%
6,O=C(O)[C@H]1C[C@H](C(=O)NC2CC2)CN(Cc2ccc(-c3cc[nH]n3)s2)C1,2.89%
7,COc1cccc2c1OCC(Cc1cnc(N)c(C)c1)C2 (stereo unspecified),3.36%
8,CCN(Cc1ccncc1)Cc1c[nH]nc1-c1ccc(F)cc1,-5.83%
9,Cc1nc(C(=O)N(Cc2c(C)nn(C)c2C)C(C)C)cs1,3.57%
10,Cc1nc(C)n(CC(C)C(=O)N2CCC(CN3CCOCC3)CC2)n1 (stereo unspecified),0.635%
11,CCc1nn(C)c(Cl)c1CN1C[C@H](NC(=O)CCO)[C@@H](C(C)C)C1,11.1%
12,O=C(C1CC1)N1CCN(C(=O)CSc2ccccn2)[C@H]2CS(=O)(=O)C[C@H]21,-24.6%
13,CC(C)[C@@H]1CN(CCOc2ccc(Cl)cc2)C[C@H]1NS(C)(=O)=O,-52.4%
14,COCc1noc(CN2C(=O)OC[C@@H]2C(C)C)n1,-11.8%
15,Cc1nnc(SCCNC(=O)Cn2cnc3ccccc3c2=O)s1,4.79%
16,O=C(Cc1c[nH]c2ccccc12)NCC1CCN(Cc2c[nH]cn2)C1 (stereo unspecified),2.34%
17,CCOCC(O)c1nc2c([nH]1)CC(C)(C)CNC2=O (stereo unspecified),4.71%
18,CCc1cnc(N)nc1NCCCn1nc(C)nc1C,-1.37%
19,Cc1ccc(C(=O)N2CCC3(CCC(=O)N(CCN(C)C)C3)CC2)nc1,-1.62%
20,COCCCC1(CO)CCCN(CCc2ccccc2)C1 (stereo unspecified),-9.99%
21,CCn1nccc1C(=O)NC(Cn1cccn1)C(C)(C)C (stereo unspecified),-9.24%
22,O=C(c1cc[nH]n1)N1CCCC(c2cccc(-n3ccnc3)n2)C1 (stereo unspecified),6.88%
23,CCc1ccsc1C(=O)NCCn1nc2ccccn2c1=O,-12.2%

row,SMILES,cytotoxicity at 10 µM
1,c1cnn(CC2CCCCN2c2ncnc3ccsc23)c1 (stereo unspecified),-13.9%
2,Cc1cc(NC(=O)CN2CCN(c3nccs3)C(C)C2)on1 (stereo unspecified),-5.35%
3,Cc1n[nH]c(C)c1NC(=O)CN1CCN(c2nccs2)C(C)C1 (stereo unspecified),-17.6%
4,Cc1cnn(C2CCCN(C(=O)c3cccc(-n4cnnn4)c3)C2)c1 (stereo unspecified),-8.77%
5,CCCNC(=O)CCOc1cccc(F)c1,4.75%
6,Cc1nc(C2CCCN(C(=O)c3c[nH]c(C(C)C)n3)C2)no1 (stereo unspecified),-7.52%
7,NC(=O)C1CCN(C(=O)CCCc2nnc(-c3ccccc3)o2)C1 (stereo unspecified),-19.8%
8,Cc1ncsc1C(=O)NC1CCN(CCC#N)CC1,-8.87%
9,Cc1nnc(NC(=O)CN2CCc3c(nc(C4CC4)n3C)C2)s1,-8.51%
10,O=C(NCCOCC(F)(F)F)c1ccc(-c2ccccc2)[nH]c1=O,-13.9%
11,CC(C)c1nccn1C1CCCN(C(=O)C2=NN(C)C(=O)CC2)C1 (stereo unspecified),-24.6%
12,CC(Cn1cccn1)NC(=O)N1CCCN(Cc2cccs2)CC1 (stereo unspecified),-13.5%
13,COc1ccc(NC(=O)N2CCCC2c2ccncc2)cn1 (stereo unspecified),0.165%
14,Cc1cc(C[S+]([O-])CC(=O)Nc2c(C)cccc2C)no1 (stereo unspecified),-9.65%
15,Cc1nn(C)c(N2CCOCC2)c1CNC(c1cccs1)C(C)C (stereo unspecified),-2.53%
16,CC(C)Oc1cccc(CNC(=O)NC(C)(C(=O)O)c2ccco2)c1 (stereo unspecified),-2.77%
17,CCCNC(=O)CN1CCC(C(=O)Nc2cnn(CC)c2)CC1,-2.04%
18,Cc1cc(C)n(CC2CCCN2C(=O)c2cnn(C)c2C2CC2)n1 (stereo unspecified),-0.489%
19,COc1cc(CNC(=O)CNc2cc(Cl)ccc2OC)ccn1,-8.92%
20,CCC1c2ccsc2CCN1C(=O)NCc1ccccn1 (stereo unspecified),-4.51%
21,O=C1C(NCc2nnc3n2CCCC3)CCN1c1ccccc1 (stereo unspecified),-11.2%
22,Cc1cc(C)c(CNC(=O)NCC2CCCN2C)c(=O)[nH]1 (stereo unspecified),-2.14%
23,COCC(=O)NC(C)Cc1cccc(Br)c1 (stereo unspecified),-8.21%

row,SMILES,cytotoxicity at 10 µM
1,CCc1nnc2n1CCN(CCS(=O)(=O)c1ccccc1)C2,-11.6%
2,FC(F)(F)Cn1ccnc1CN1CCCC1c1noc(C2CC2)n1 (stereo unspecified),1.78%
3,CN(Cc1nnc(C2CC2)o1)C1CCN(CCCc2cnn(C)c2)C1 (stereo unspecified),5.27%
4,COCc1nc(C(=O)N2CCCC2c2ccccc2C)cs1 (stereo unspecified),4.28%
5,Cc1cnn(CCC(=O)N2CCN(c3ncccc3Cl)CC2)c1,2.41%
6,CC(O)CN1CCC(CNCc2cccc(Br)c2)CC1 (stereo unspecified),-12.1%
7,CN(C)C(=O)c1ccc(CNC(=O)NCCN(C)C2CCCC2)cc1,-5.58%
8,COCCc1noc(CN2CCOC(Cn3nc(C)cc3C)C2)n1 (stereo unspecified),-6.66%
9,Cc1ncsc1C(=O)N1CCCN(Cc2cscn2)CC1,-9.67%
10,COc1cccc(CCC(=O)N2CCC[C@@H](N)[C@@H]2c2ccccc2F)c1,8.3%
11,CCOc1ccc(C(=O)N2CCN(c3nccn3C)CC2)cc1,5.89%
12,Cc1ccc(CN2CCC(O)(Cn3nc(-c4cccs4)oc3=O)CC2)o1,8.52%
13,NCC1CCC(c2c(C(N)=O)sc3ccccc23)CC1 (stereo unspecified),1.52%
14,Cn1cc(CN2CCn3cc(CNC(=O)C4CCC4)nc3C2)cn1,-6.66%
15,O=C1[C@H]2CN(Cc3cccs3)C[C@H]2CN1c1ccsc1,-79%
16,CC(=O)N1CCC2(CC1)COC(COCc1ccccn1)C2 (stereo unspecified),-114%
17,CN(C)CCn1c2c(ccc1=O)CC(NC(=O)c1cnccn1)CC2 (stereo unspecified),-2.4%
18,O=C(c1ccncc1)N1CCC2(CC1)CCN(Cc1ccccn1)C2=O,-3.18%
19,O=C(c1ccco1)N1C2CCC(O)(CC2)C1CO (stereo unspecified),6.88%
